According to publication PMC6057249 (The Indian Journal of Medical Research, 2018):
Values after ≈ are worked out from the molar mass of the structure shown. Values joined by “and” are separate entries in the source; they are usually repeats but may differ in a detail not shown here. Identical values can stand only once. Like-named read-outs stand apart in the source and are kept apart here. Bridge positions count the residues as written; N and C are the ends. Square brackets hold non-standard residues; d marks the D form. Peptide text beside a SMILES is read from it. * marks the point of attachment. X1 = CC[C@H](C)CCCCC(=O)*; Dab = NCC[C@H](N)C(=O)O

Legend:
[1] = type: in vivo, human; conditions: for AUC after 5th dose: individual patients, steady state, plasma, AUC0-8; for average steady-state concentration (Css, avg) of formed colistin, median: six patients receiving 2 MU q8h, no loading dose
Method in brief: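 CMS was given by 1-h i.v. infusion every 8 h. Heparinized venous blood was drawn pre-dose, at end of infusion, then 30 min and 1.5, 2, 4, 6, 8 h after dose 1 and dose 5 (steady state). Plasma (200 μl) was stored at −80°C. CMS was acid-hydrolysed (5% formic acid, 30 min), and colistin A+B were quantified by UHPLC-MS/SRM against a reserpine internal standard. Values are total colistin, with outliers omitted.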

[2] = test system: MDR Gram-negative infections; test: Bacteriological profile and clinical outcome of patients on colistin monotherapy; type: in vivo, human; conditions: 1-2 MU i.v. every 8 h
Method in brief: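 ICU patients >12 yr with normal renal function and bloodstream infection by an MDR Gram-negative organism susceptible only to colistin. They received colistin monotherapy as CMS by 1-h i.v. infusion every 8 h, without a loading dose, for […]. Follow-up cultures were taken. Exclusions were expected survival <72 h, pregnancy, burns >20% of body surface, and cystic fibrosis.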

[3] = cited from earlier work
Acinetobacter baumannii = test: MIC for colistin by E-test; type: cell-based; conditions: isolate of the individual patient
Method in brief: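 Organisms came from positive cultures of ICU patients with MDR Gram-negative bloodstream infection and were identified and susceptibility-tested. Colistin MIC for each patient's isolate was determined by E-test per the manufacturer's instructions.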

[4] = stored plasma samples; to be estimated within four months; ref [17]; cited from earlier work

Compound	terminal half-life, range ([1]; 2 MU i.v. every 8 h, after 1st dose) [h]	terminal half-life, range ([1]; 2 MU i.v. every 8 h, after 5th dose) [h]	AUC after 5th dose ([1]; 1 MU i.v. every 8 h)	AUC after 5th dose ([1]; 2 MU i.v. every 8 h)	Vd for a majority of patients ([1]; patients of this study)	average steady-state concentration (Css, avg) of formed colistin, median ([1]; after 1st dose) [ng/mL]	average steady-state concentration (Css, avg) of formed colistin, median ([1]; after 5th dose) [ng/mL]	follow up cultures ([2]; all nine patients)	patients who did not survive ([2]; nine patients) [per cent]	apparent terminal t1/2 ([3]; 2 MU dosage regimen, ref Imberti et al [10]) [h]	t1/2 ([3]; after 2.8 MU dosage, ref Markou et al [11]) [h]	Vd ([3]; cystic fibrosis patients, single dose, ref [17])	Vd ([3]; cystic fibrosis patients, steady state, ref [17])	Vd ([3]; other Indian study, after both the single dose and at steady state, ref [7])	Vd ([3]; other studies, ref [10]) [L/kg]	MIC (Acinetobacter baumannii) [µg/mL]	stability in stored samples (conversion of CMS to colistin) [4]
CC[C@H](C)CCCCC(=O)N[C@@H](CCN)C(=O)N[C@H](C(=O)N[C@@H](CCN)C(=O)N[C@H]1CCNC(=O)[C@H]([C@@H](C)O)NC(=O)[C@H](CCN)NC(=O)[C@H](CCN)NC(=O)[C@H](CC(C)C)NC(=O)[C@@H](CC(C)C)NC(=O)[C@H](CCN)NC1=O)[C@@H](C)O [colistin] (X1-[Dab]T[Dab][Dab][Dab][dL]L[Dab][Dab]T; lactam 4-C)	4.7 to 9.84	2.72 to 8.5	5.4 mg·h/L and 8.5 mg·h/L and 3.5 mg·h/L	15.8 mg·h/L and 6.0 mg·h/L and 4.4 mg·h/L	more than 1.0 l/kg	570	720	sterile	30	5.9 ± 2.6	7.4 ± 1.7	0.09 (0.02) l/kg	0.09 (0.03) l/kg	0.3 (0.2-0.5) l/kg	1.5 ± 1.1	0.125 (≈ 0.107 µM)	
colistin methanesulphonate [CMS]																	unstable
